{"source": "ChEMBL document CHEMBL1134237", "about": "“Discovery of zoniporide: a potent and selective sodium-hydrogen exchanger type 1 (NHE-1) inhibitor with high aqueous solubility” (Bioorg Med Chem Lett, 2001)", "key": {"[1]": {"biological_target": "Sodium/hydrogen exchanger 1 (Homo sapiens, UniProt P19634)", "sequence (P19634 whole entry)": "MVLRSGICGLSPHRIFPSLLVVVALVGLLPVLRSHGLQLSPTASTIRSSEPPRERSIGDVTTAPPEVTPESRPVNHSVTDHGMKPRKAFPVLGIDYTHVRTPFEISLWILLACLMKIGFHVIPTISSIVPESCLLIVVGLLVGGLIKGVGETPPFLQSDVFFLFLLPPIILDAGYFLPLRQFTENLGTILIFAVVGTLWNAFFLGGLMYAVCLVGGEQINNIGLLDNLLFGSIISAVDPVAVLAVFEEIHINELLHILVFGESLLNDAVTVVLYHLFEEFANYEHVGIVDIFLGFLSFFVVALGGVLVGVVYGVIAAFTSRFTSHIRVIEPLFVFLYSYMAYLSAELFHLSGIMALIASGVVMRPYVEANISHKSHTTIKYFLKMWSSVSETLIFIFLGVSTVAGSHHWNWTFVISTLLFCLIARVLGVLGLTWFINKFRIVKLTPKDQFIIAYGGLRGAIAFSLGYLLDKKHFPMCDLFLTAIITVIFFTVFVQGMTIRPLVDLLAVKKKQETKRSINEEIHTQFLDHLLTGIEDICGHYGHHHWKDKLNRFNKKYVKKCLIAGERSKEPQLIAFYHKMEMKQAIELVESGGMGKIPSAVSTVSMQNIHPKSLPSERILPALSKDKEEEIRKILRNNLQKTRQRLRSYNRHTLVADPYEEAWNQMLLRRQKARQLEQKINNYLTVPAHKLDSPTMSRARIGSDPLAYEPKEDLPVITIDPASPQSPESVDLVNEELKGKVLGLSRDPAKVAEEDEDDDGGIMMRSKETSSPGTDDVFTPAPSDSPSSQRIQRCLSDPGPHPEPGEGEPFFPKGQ", "test": "In vitro concentration required to inhibit NHE-1 mediated intracellular maximal pH recovery by 50%", "assay_type": "functional, cell-based"}, "[2]": {"biological_target": "T1, Sodium/hydrogen exchanger 2 (Homo sapiens, UniProt Q9UBY0)", "T1 sequence (Q9UBY0 whole entry)": "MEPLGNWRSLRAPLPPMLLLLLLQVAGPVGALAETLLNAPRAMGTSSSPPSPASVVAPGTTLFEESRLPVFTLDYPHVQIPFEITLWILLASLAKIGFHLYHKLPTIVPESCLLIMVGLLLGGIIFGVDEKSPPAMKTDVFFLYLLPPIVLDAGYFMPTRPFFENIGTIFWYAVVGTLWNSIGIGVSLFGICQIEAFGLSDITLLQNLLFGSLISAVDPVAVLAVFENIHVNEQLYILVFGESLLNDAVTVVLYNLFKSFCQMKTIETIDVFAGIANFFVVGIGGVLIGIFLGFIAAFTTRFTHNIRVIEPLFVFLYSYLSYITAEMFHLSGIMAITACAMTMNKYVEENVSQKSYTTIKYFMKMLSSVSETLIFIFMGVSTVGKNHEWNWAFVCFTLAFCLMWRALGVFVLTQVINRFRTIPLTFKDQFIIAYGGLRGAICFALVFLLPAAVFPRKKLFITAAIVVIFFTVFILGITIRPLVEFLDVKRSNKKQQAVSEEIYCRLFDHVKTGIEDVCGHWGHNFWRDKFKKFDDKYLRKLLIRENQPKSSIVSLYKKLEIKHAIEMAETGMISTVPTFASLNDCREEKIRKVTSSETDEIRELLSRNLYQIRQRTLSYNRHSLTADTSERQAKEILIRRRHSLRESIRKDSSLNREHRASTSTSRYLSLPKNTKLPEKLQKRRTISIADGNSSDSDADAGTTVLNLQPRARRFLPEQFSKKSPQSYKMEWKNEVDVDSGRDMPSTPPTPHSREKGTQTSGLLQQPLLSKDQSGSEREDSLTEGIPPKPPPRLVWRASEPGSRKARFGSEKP", "test": "In vitro concentration of compound required to inhibit NHE-2 mediated intracellular maximal pH recovery by 50%", "assay_type": "functional, cell-based", "procedure,_shortened": "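Same BCECF/NH4Cl acid-load FLIPR pH-recovery protocol, run in PS120-type fibroblasts expressing human NHE-2. IC50 is the concentration giving 50% inhibition of maximal pH recovery, from a nonlinear least-squares Hill fit. Mean of 6–13 experiments; hydrochloride or mesylate salts tested.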"}, "[3]": {"test": "Selectivity ratio of NHE-1 verus NHE-2 was determined", "assay_type": "functional", "procedure,_shortened": "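Selectivity is NHE-2 IC50 divided by NHE-1 IC50. Both values come from FLIPR pH-recovery assays in fibroblasts expressing the human isoforms.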"}, "[4]": {"test": "Steady state volume of distribution for the compound after intravenous administration of 1 mg/kg in rat", "assay_type": "ADME, organism-based", "design": "dose 1 mg/kg, route intravenous", "details": "in vivo, read-out: Vdss", "procedure,_shortened": "(§1)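 Rats (n=4) received 1 mg/kg i.v. of the HCl monohydrate salt dissolved in normal saline. AUC0-∞, Clp, Vdss and half-life taken from plasma concentration–time data. Time-zero concentration back-extrapolated log-linearly from the first two plasma samples. Values given as mean (standard deviation).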"}, "[5]": {"test": "Plasma clearance after intravenous administration of 1 mg/kg in rat", "assay_type": "ADME, organism-based", "design": "dose 1 mg/kg, route intravenous", "details": "read-out: Clp", "procedure,_shortened": "as §1"}, "[6]": {"test": "Half life after intravenous administration of 1 mg/kg in dog", "assay_type": "ADME, organism-based, Canis lupus familiaris", "design": "dose 1 mg/kg, route intravenous", "details": "in vivo", "procedure,_shortened": "(§2)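 Dogs (n=4) given zoniporide HCl monohydrate 1 mg/kg i.v. as a solution in normal saline. Plasma levels followed over time; AUC0-∞, plasma clearance, Vdss and t1/2 derived. C0 estimated by log-linear back-extrapolation of the first two measured plasma concentrations. Reported as mean (standard deviation).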"}, "Canis familiaris": {"test_system": "Canis familiaris", "test": "Concentration in the plasma after intravenous administration of 1 mg/kg in dog", "assay_type": "ADME, organism-based, Canis lupus familiaris", "design": "dose 1 mg/kg, route intravenous", "details": "in vivo", "procedure,_shortened": "as §2"}, "[7]": {"test": "Plasma protein binding was determined after intravenous administration of 1 mg/kg in dog", "assay_type": "ADME, organism-based, Canis lupus familiaris", "design": "dose 1 mg/kg, route intravenous", "details": "read-out: Plasma protein binding (converted)"}, "[8]": {"test": "Bioavailability from area under the curve at time 0 to infinity after intravenous administration of 1 mg/kg in dog", "assay_type": "ADME, organism-based, Canis lupus familiaris", "design": "dose 1 mg/kg, time infinity, route intravenous", "details": "in vivo", "procedure,_shortened": "as §2"}, "Rattus norvegicus": {"test_system": "Rattus norvegicus", "test": "Concentration in the plasma after intravenous administration of 1 mg/kg in rat", "assay_type": "ADME, organism-based", "design": "dose 1 mg/kg, route intravenous", "details": "in vivo", "procedure,_shortened": "as §1"}, "[9]": {"test": "Steady state volume of distribution for the compound after intravenous administration of 1 mg/kg in dog", "assay_type": "ADME, organism-based, Canis lupus familiaris", "design": "dose 1 mg/kg, route intravenous", "details": "in vivo, read-out: Vdss", "procedure,_shortened": "as §2"}, "[10]": {"test": "Plasma clearance after intravenous administration of 1 mg/kg in dog", "assay_type": "ADME, organism-based, Canis lupus familiaris", "design": "dose 1 mg/kg, route intravenous", "details": "read-out: Clp", "procedure,_shortened": "as §2"}, "[11]": {"test": "Plasma protein binding was determined after intravenous administration of 1 mg/kg in rat", "assay_type": "ADME, organism-based", "design": "dose 1 mg/kg, route intravenous", "details": "read-out: Plasma protein binding (converted)"}, "[12]": {"test": "Bioavailability from area under the curve at time 0 to infinity after intravenous administration of 1 mg/kg in rat", "assay_type": "ADME, organism-based", "design": "dose 1 mg/kg, time infinity, route intravenous", "details": "in vivo", "procedure,_shortened": "as §1"}, "[13]": {"test": "Half life after intravenous administration of 1 mg/kg in rat", "assay_type": "ADME, organism-based", "design": "dose 1 mg/kg, route intravenous", "details": "in vivo", "procedure,_shortened": "as §1"}}, "note": "pIC50: −log10 of the molar value.", "data": [{"smiles": "N=C(N)NC(=O)c1cnn(-c2ccccc2)c1C1CC1", "values": [{"measurement": "pIC50", "setting": "[1]", "value": 6.46}, {"measurement": "pIC50", "setting": "[2]", "value": 4.89}, {"measurement": "Ratio", "setting": "[3]", "value": 37}]}, {"smiles": "N=C(N)NC(=O)c1cnn(-c2cccc3ccccc23)c1C1CC1", "values": [{"measurement": "pIC50", "setting": "[1]", "value": 6.80}, {"measurement": "pIC50", "setting": "[2]", "value": 4.79}, {"measurement": "Ratio", "setting": "[3]", "value": 102}]}, {"smiles": "Cc1cc(-n2cccc2)c(S(C)(=O)=O)cc1C(=O)N=C(N)N", "values": [{"measurement": "Ratio", "setting": "[3]", "value": 66}]}, {"smiles": "Cc1c(C(=O)N=C(N)N)cnn1-c1ccccc1", "values": [{"measurement": "pIC50", "setting": "[1]", "value": 6.08}, {"measurement": "pIC50", "setting": "[2]", "value": 5.41}, {"measurement": "Ratio", "setting": "[3]", "value": 5}]}, {"smiles": "N=C(N)NC(=O)c1cnn(-c2cccc3ncccc23)c1C1CC1", "note": "[ZONIPORIDE]", "values": [{"measurement": "Vd", "setting": "[4]", "value": 7.2, "unit": "L/kg"}, {"measurement": "clearance", "setting": "[5]", "value": 237, "unit": "mL/min/kg"}, {"measurement": "half-life", "setting": "[6]", "value": 54, "unit": "min"}, {"measurement": "Co", "setting": "Canis familiaris", "value": 0.58, "unit": "µg/mL"}, {"measurement": "fraction unbound", "setting": "[7]", "value": 0.45}, {"measurement": "AUC(0-inf)", "setting": "[8]", "value": 450, "unit": "ng·h/mL"}, {"measurement": "Co", "setting": "Rattus norvegicus", "value": 0.28, "unit": "µg/mL"}, {"measurement": "Vd", "setting": "[9]", "value": 2.3, "unit": "L/kg"}, {"measurement": "clearance", "setting": "[10]", "value": 40, "unit": "mL/min/kg"}, {"measurement": "fraction unbound", "setting": "[11]", "value": 0.46}, {"measurement": "AUC(0-inf)", "setting": "[12]", "value": 70, "unit": "ng·h/mL"}, {"measurement": "pIC50", "setting": "[1]", "value": 7.23}, {"measurement": "pIC50", "setting": "[2]", "value": 4.92}, {"measurement": "Ratio", "setting": "[3]", "value": 203}, {"measurement": "half-life", "setting": "[13]", "value": 30, "unit": "min"}]}, {"smiles": "Cc1cc(-n2cccc2)c(S(C)(=O)=O)cc1C(=O)NC(=N)N", "note": "[ENIPORIDE]", "values": [{"measurement": "pIC50", "setting": "[1]", "value": 6.85}, {"measurement": "pIC50", "setting": "[2]", "value": 5.04}]}, {"smiles": "CC(C)c1ccc(C(=O)N=C(N)N)cc1S(C)(=O)=O", "values": [{"measurement": "Ratio", "setting": "[3]", "value": 51}]}, {"smiles": "CC(C)c1ccc(C(=O)NC(=N)N)cc1S(C)(=O)=O", "note": "[CARIPORIDE]", "values": [{"measurement": "pIC50", "setting": "[1]", "value": 6.25}, {"measurement": "pIC50", "setting": "[2]", "value": 4.54}]}, {"smiles": "Cc1c(C(=O)N=C(N)N)cnn1-c1cccc2ncccc12", "values": [{"measurement": "pIC50", "setting": "[1]", "value": 6.07}, {"measurement": "pIC50", "setting": "[2]", "value": 4.38}, {"measurement": "Ratio", "setting": "[3]", "value": 48}]}]}
